In ChEMBL document CHEMBL2086296, “Synthesis of novel quinoline-2-one based chalcones of potential anti-tumor activity” (Eur J Med Chem, 2012):

Key:
[1] = system: NCI-H460; experiment: Cytotoxicity against human NCI-H460 cells after 24 hrs by SRB assay; type: functional; settings: NCI-H460, 24 h
Summary of the method: (§1)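 NCI 60-line screen. Cells in RPMI 1640 with 5% FBS and 2 mM L-glutamine, seeded at 5,000–40,000 cells/well by doubling time, then incubated 24 h at 37 °C, 5% CO2 before dosing. Time-zero plates fixed with TCA at drug addition. DMSO stocks diluted in medium with gentamicin to five concentrations, […]. Protein read by SRB staining. GI50, TGI and LC50 derived relative to control and time-zero.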

[2] = system: NCI-H522; experiment: Cytotoxicity against human NCI-H522 cells after 24 hrs by SRB assay; type: functional; settings: NCI-H522, 24 h; summary of the method: as §1
[3] = system: A549; experiment: Cytotoxicity against human A549 cells after 24 hrs by SRB assay; type: functional; settings: A549, 24 h; summary of the method: as §1
[4] = system: SF-295; experiment: Cytotoxicity against human SF295 cells after 24 hrs by SRB assay; type: functional; settings: SF-295, 24 h; summary of the method: as §1
[5] = system: SF-539; experiment: Cytotoxicity against human SF539 cells after 24 hrs by SRB assay; type: functional; settings: SF-539, 24 h; summary of the method: as §1
[6] = system: M14; experiment: Cytotoxicity against human M14 cells after 24 hrs by SRB assay; type: functional; settings: M14, 24 h; summary of the method: as §1
[7] = system: SK-MEL-28; experiment: Cytotoxicity against human SK-MEL-28 cells after 24 hrs by SRB assay; type: functional; settings: SK-MEL-28, 24 h; summary of the method: as §1
[8] = system: NCI/ADR-RES; experiment: (§2) Cytotoxicity against human NCI/ADR-RES cells after 24 hrs by SRB assay; type: functional; summary of the method: as §1
[9] = system: OVCAR-8; experiment: (§3) Cytotoxicity against human OVCAR8 cells after 24 hrs by SRB assay; type: functional; settings: OVCAR-8, 24 h; summary of the method: as §1
[10] = system: SK-OV-3; experiment: Cytotoxicity against human SKOV3 cells after 24 hrs by SRB assay; type: functional; settings: SK-OV-3, 24 h; summary of the method: as §1
[11] = system: ACHN; experiment: (§4) Cytotoxicity against human ACHN cells after 24 hrs by SRB assay; type: functional; summary of the method: as §1
[12] = system: CAKI-1; experiment: Cytotoxicity against human CAKI-1 cells after 24 hrs by SRB assay; type: functional; settings: CAKI-1, 24 h; summary of the method: as §1
[13] = system: TK-10; experiment: Cytotoxicity against human TK10 cells after 24 hrs by SRB assay; type: functional; settings: TK-10, 24 h
Summary of the method: (§5)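 NCI 60-cell screen. Cells are grown in RPMI 1640 with 5% FBS and 2 mM L-glutamine and seeded at 5,000–40,000 cells/well according to doubling time. They are preincubated 24 h at 37 °C in 5% CO2, and Tz plates are TCA-fixed at drug addition. Drug stock is in DMSO, diluted in medium with gentamicin, and tested at five concentrations (100, 10, 1.0, 0.1, […]). Protein is read by SRB staining. GI50, TGI and LC50 are derived relative to time-zero and control wells.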

[14] = system: 786-0; experiment: (§6) Cytotoxicity against human 786-0 cells after 24 hrs by SRB assay; type: functional; settings: 786-0, 24 h; summary of the method: as §1
[15] = system: MCF7; experiment: (§7) Cytotoxicity against human MCF7 cells after 24 hrs by SRB assay; type: functional; settings: MCF7, 24 h; summary of the method: as §1
[16] = system: MDA-MB-468; experiment: Cytotoxicity against human MDA-MB-468 cells after 24 hrs by SRB assay; type: functional; settings: MDA-MB-468, 24 h; summary of the method: as §1
[17] = Cytotoxicity against human Hs 578T cells after 24 hrs by SRB assay; type: functional; summary of the method: as §1
[18] = system: CCRF-CEM; experiment: (§8) Cytotoxicity against human CCRF-CEM cells after 24 hrs by SRB assay; type: cell-based
Summary of the method: (§9)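 NCI 60-cell screen. Cells grown in RPMI 1640 with 5% FBS and 2 mM L-glutamine, seeded at 5,000–40,000 cells/well, preincubated 24 h at 37 °C in 5% CO2. Drug stock in DMSO, diluted in medium with gentamicin; five final concentrations, 100, 10, 1.0, 0.1 and […]. Time-zero plates were TCA-fixed. Protein read by SRB staining; GI50, TGI and LC50 taken relative to time-zero.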

[19] = system: MOLT-4; experiment: Cytotoxicity against human MOLT4 cells after 24 hrs by SRB assay; type: cell-based; settings: molt-4, 24 h; summary of the method: as §9
[20] = system: EKVX; experiment: Cytotoxicity against human EKVX cells after 24 hrs by SRB assay; type: cell-based; summary of the method: as §9
[21] = system: HCT-116; experiment: Cytotoxicity against human HCT116 cells after 24 hrs by SRB assay; type: cell-based; settings: hct-116, 24 h; summary of the method: as §9
[22] = system: HCT-15; experiment: Cytotoxicity against human HCT15 cells after 24 hrs by SRB assay; type: cell-based; settings: hct-15, 24 h; summary of the method: as §9
[23] = system: HT-29; experiment: Cytotoxicity against human HT-29 cells after 24 hrs by SRB assay; type: cell-based; settings: ht-29, 24 h; summary of the method: as §9
[24] = system: HCC 2998; experiment: Cytotoxicity against human HCC2998 cells after 24 hrs by SRB assay; type: cell-based; settings: hcc 2998, 24 h; summary of the method: as §9
[25] = system: SF-268; experiment: Cytotoxicity against human SF268 cells after 24 hrs by SRB assay; type: cell-based; settings: sf-268, 24 h; summary of the method: as §9
[26] = system: SNB-19; experiment: Cytotoxicity against human SNB19 cells after 24 hrs by SRB assay; type: cell-based; settings: snb-19, 24 h
Summary of the method: (§10)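 NCI 60-cell-line screen: cells grown in RPMI 1640 with 5% FBS and 2 mM L-glutamine, seeded at 5,000–40,000 cells/well by doubling time, and preincubated 24 h at 37 °C in 5% CO2. Time-zero plates were TCA-fixed. DMSO stocks were diluted in medium with gentamicin to five concentrations (100, 10, 1.0, 0.1, […]). Protein was read by SRB, and GI50, TGI and LC50 were derived against time-zero.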

[27] = system: SR; experiment: Cytotoxicity against human SR cells after 24 hrs by SRB assay; type: functional; summary of the method: as §5
[28] = system: CCRF-CEM; experiment: as §8; type: functional; summary of the method: as §1
[29] = system: MDA-MB-435; experiment: Cytotoxicity against human MDA-MB-435 cells after 24 hrs by SRB assay; type: cell-based; settings: mda-mb-435, 24 h; summary of the method: as §9
[30] = system: OVCAR-3; experiment: Cytotoxicity against human OVCAR3 cells after 24 hrs by SRB assay; type: cell-based; settings: ovcar-3, 24 h; summary of the method: as §9
[31] = system: NCI/ADR-RES; experiment: as §2; type: cell-based; summary of the method: as §9
[32] = system: OVCAR-8; experiment: as §3; type: cell-based; settings: ovcar-8, 24 h; summary of the method: as §9
[33] = system: ACHN; experiment: as §4; type: cell-based; summary of the method: as §9
[34] = system: SN12C; experiment: Cytotoxicity against human SN12C cells after 24 hrs by SRB assay; type: cell-based; summary of the method: as §10
[35] = system: 786-0; experiment: as §6; type: cell-based; settings: 786-0, 24 h; summary of the method: as §9
[36] = system: DU-145; experiment: Cytotoxicity against human DU145 cells after 24 hrs by SRB assay; type: cell-based; settings: du-145, 24 h; summary of the method: as §9
[37] = system: MCF7; experiment: as §7; type: cell-based; settings: mcf7, 24 h; summary of the method: as §9
[38] = system: BT-549; experiment: Cytotoxicity against human BT549 cells after 24 hrs by SRB assay; type: cell-based; settings: bt-549, 24 h; summary of the method: as §9
[39] = system: T47D; experiment: Cytotoxicity against human T47D cells after 24 hrs by SRB assay; type: cell-based; summary of the method: as §10

SMILES: O=C(/C=C/c1cc2ccccc2[nH]c1=O)c1ccc(Cl)cc1
- GI50 [1]: 3.99 µM
- TGI [1]: 18.9 µM
- GI50 [2]: 2.23 µM
- TGI [2]: 6.58 µM
- GI50 [3]: 7.24 µM
- TGI [3]: > 100 µM
- GI50 [4]: 4.57 µM
- TGI [4]: 38.3 µM
- GI50 [5]: 2.07 µM
- TGI [5]: 8.02 µM
- GI50 [6]: 7.54 µM
- TGI [6]: 39.7 µM
- GI50 [7]: 17.7 µM
- TGI [7]: 72.5 µM
- GI50 [8]: 4 µM
- TGI [8]: 23.6 µM
- GI50 [9]: 4.93 µM
- TGI [9]: 21.2 µM
- TGI [10]: > 100 µM
- GI50 [11]: 7.27 µM
- TGI [11]: 27.4 µM
- GI50 [12]: 1.6 µM
- TGI [12]: 3.3 µM
- GI50 [13]: 5.05 µM
- TGI [13]: 20.8 µM
- GI50 [14]: 13.8 µM
- TGI [14]: > 100 µM
- GI50 [15]: 2.41 µM
- TGI [15]: > 100 µM
- GI50 [16]: 2.96 µM
- TGI [16]: 9.88 µM
- GI50 [17]: 11.1 µM
- TGI [17]: > 100 µM
- LC50 [18]: > 100 µM
- LC50 [19]: > 100 µM
- LC50 [20]: > 100 µM
- LC50 [21]: 66.5 µM
- LC50 [22]: > 100 µM
- LC50 [23]: > 100 µM
- LC50 [24]: 59.6 µM
- LC50 [25]: > 100 µM
- LC50 [26]: > 100 µM
- GI50 [27]: 1.71 µM
- TGI [27]: 19.1 µM
- GI50 [28]: 3.5 µM
- TGI [28]: > 100 µM
- LC50 [29]: > 100 µM
- LC50 [30]: > 100 µM
- LC50 [31]: > 100 µM
- LC50 [32]: 88.4 µM
- LC50 [33]: 90.6 µM
- LC50 [34]: > 100 µM
- LC50 [35]: > 100 µM
- LC50 [36]: > 100 µM
- LC50 [37]: > 100 µM
- LC50 [38]: 97.6 µM
- LC50 [39]: > 100 µM

SMILES: COc1ccc(C(=O)/C=C/c2cc3ccccc3[nH]c2=O)cc1
- GI50 [1]: 2.75 µM
- TGI [1]: 8.34 µM
- GI50 [2]: 2.12 µM
- TGI [2]: 6.13 µM
- GI50 [3]: 3.21 µM
- TGI [3]: > 100 µM
- GI50 [4]: 3.98 µM
- TGI [4]: 18.6 µM
- GI50 [5]: 2.76 µM
- TGI [5]: 7.49 µM
- GI50 [6]: 4.06 µM
- TGI [6]: 22.5 µM
- GI50 [7]: 7.59 µM
- TGI [7]: 30.6 µM
- GI50 [8]: 2.63 µM
- TGI [8]: 8.44 µM
- GI50 [9]: 3.57 µM
- TGI [9]: > 100 µM
- GI50 [10]: 4.44 µM
- TGI [10]: > 100 µM
- GI50 [11]: 3.93 µM
- TGI [11]: 16.7 µM
- GI50 [12]: 1.78 µM
- TGI [12]: 3.51 µM
- GI50 [13]: 3.54 µM
- TGI [13]: 55.8 µM
- GI50 [14]: 3.52 µM
- TGI [14]: > 100 µM
- GI50 [15]: 2.86 µM
- TGI [15]: 88.7 µM
- GI50 [16]: 2.38 µM
- TGI [16]: 5.98 µM
- GI50 [17]: 3.3 µM
- TGI [17]: > 100 µM
- LC50 [18]: > 100 µM
- LC50 [19]: > 100 µM
- LC50 [20]: > 100 µM
- LC50 [21]: 31.6 µM
- LC50 [22]: > 100 µM
- LC50 [23]: > 100 µM
- LC50 [24]: 29 µM
- LC50 [25]: 40.7 µM
- LC50 [26]: 75.8 µM
- GI50 [27]: 2.83 µM
- TGI [27]: > 100 µM
- GI50 [28]: 4.04 µM
- TGI [28]: > 100 µM
- LC50 [29]: 91.6 µM
- LC50 [30]: 29.8 µM
- LC50 [31]: > 100 µM
- LC50 [32]: > 100 µM
- LC50 [33]: 57 µM
- LC50 [34]: > 100 µM
- LC50 [35]: > 100 µM
- LC50 [36]: 35.8 µM
- LC50 [37]: > 100 µM
- LC50 [38]: 46.3 µM
- LC50 [39]: > 100 µM
